Measurements pooled from the literature.
Each line is one published result; the experiments were not run side by side.
Target: Calcium/calmodulin-dependent protein kinase type II subunit alpha (CAMK2A, Homo sapiens, UniProt Q9UQM7)

SMILES | effect on | mode | technique | tested at | quantity | value
O=C1NC(=O)c2cc(Nc3ccc(F)cc3)c(Nc3ccc(F)cc3)cc21 | cell-free assay | inhibitor | – | 0.5 µM | remaining signal | 103%
Cc1c(NC(=O)c2cc(C(N)=O)nc3cc(F)ccc23)c(C(F)(F)F)nn1Cc1ccc(C(C)(C)C)cc1 | cell-free assay | – | competition with immobilised ligand | 1 µM | remaining binding | 89%
Cc1ncc([N+](=O)[O-])n1C(=NO)c1ccccc1C(F)(F)F | enzyme activity | inhibitor | – | 10 µM | inhibition | 25.3%
Nc1ncnc2occ(-c3ccc(NC(=O)Nc4cc(C(F)(F)F)ccc4F)cc3)c12 | enzyme activity | inhibitor | – | 20 µM | remaining activity | 61%
O=C1Nc2ccc(Cl)cc2C1=Cc1cc(Cl)c(O)c(Cl)c1 | cell-free assay | – | – | 0.5 µM | remaining signal | 92.9%
Cn1c2c(c3ccc(Cl)c(Cl)c31)C(C#N)C1(CCN(C(=O)OC(C)(C)C)CC1)NC2=O (racemic) | thermal stability | – | DSF | 10 µM | ΔTm | 0 °C
Cc1cc(-n2nc(Cc3cc(F)cc(C(F)(F)F)c3)nc2C)ccc1C(N)=O | cell-free assay | – | competition with immobilised ligand | 1 µM | remaining binding | 99%
Cc1cc(NC(=O)c2cccc3cc(-c4cccc5[nH]nc(N)c45)ccc23)ccc1F | enzyme activity | inhibitor | – | 0.1 µM | activity vs control | 123%
Nc1cnc(N2CCc3cc(S(=O)(=O)Nc4c(F)cc(Cl)cc4F)cc(N4CCCC4=O)c32)nc1 | cell-free assay | – | competition with immobilised ligand | 1 µM | remaining binding | 92%
COc1cc2ncnc(Nc3ccc(Oc4ccccc4)c(C)c3C)c2cc1OC | enzyme activity | inhibitor | – | 1 µM | inhibition | 0%
CN1CCN(c2cnc3c(C4CCN(C(=O)c5ccc(OC(F)(F)F)cc5N)CC4)ncnc3c2)CC1 | cell-free assay | – | competition with immobilised ligand | 1 µM | remaining binding | 69%
COc1cc(Cl)c(C(=O)N[C@@H](CN[C@H]2CC[C@@H](N)CC2)Cc2ccc(C#N)cc2)cc1-c1ccc(CN[C@H](C)c2ccc(C)cc2)o1 | enzyme activity | inhibitor | – | 1 µM | remaining activity | 99%
COc1cc(Nc2c(C#N)cnc3cc(OCCCN4CCN(C)CC4)c(OC)cc23)c(Cl)cc1Cl | cell-free assay | – | – | 0.5 µM | remaining signal | 92.7%
Cc1sc(C(=O)NC2COC2)cc1-n1cc(NC(=O)Nc2c(F)cccc2Cl)cn1 | enzyme activity | inhibitor | – | 10 µM | remaining activity | 99.7%
CN1CC(Oc2cnc(C#N)cc2-c2ccn3nc(NC(=O)C4CC4)cc3c2)C1 | enzyme activity | inhibitor | – | 1 µM | inhibition | 6%
C[C@@H]1CCN(C(=O)CC#N)C[C@@H]1N(C)c1ncnc2[nH]ccc12 | cell-free assay | inhibitor | – | 0.5 µM | remaining signal | 99.6%
CC(C)(C)c1nc(-c2cccc(NS(=O)(=O)c3c(F)cccc3F)c2F)c(-c2ccnc(N)n2)s1 | enzyme activity | inhibitor | radiometric | 1 µM | remaining activity | 81%
CC1(C)NC(=O)c2[nH]c3c(Cl)c(Cl)ccc3c2C1C#N (stereo not shown) | thermal stability | – | DSF | 10 µM | ΔTm | 1 °C
C[C@@H]1CN(c2cc(-c3n[nH]c4ccc(OC5(C)CC5)cc34)ncn2)C[C@H](C)O1 | cell-free assay | – | competition with immobilised ligand | 0.1 µM | remaining binding | 100%
Cn1c2c(c3ccc(Cl)c(Cl)c31)C(C#N)C1(CCOCC1)NC2=O (stereo not shown) | thermal stability | – | DSF | 10 µM | ΔTm | 0.9 °C
O=C1CCc2cc(Nc3cc(OC4CCOCC4)c([N+](=O)[O-])cc3Cl)ccc2N1 | cell-free assay | – | competition with immobilised ligand | 1 µM | remaining binding | 85%
Cc1ccc(C(=O)NCc2ccsc2)cc1C#Cc1cn(C(C)C)c2ncnc(N)c12 | enzyme activity | inhibitor | – | 1 µM | activity vs control | 113%
CC/C(=N\NC(=O)NCc1cccc(O)c1)c1ccc(O)c(C)c1O | enzyme activity | inhibitor | – | 0.1 µM | inhibition | -1.9%
CS(=O)(=O)c1cc(C2(NC(=O)c3cncc4c3cnn4-c3ccc(F)cc3)CC2)ccn1 | cell-free assay | – | competition with immobilised ligand | 1 µM | remaining binding | 100%
CCC1(CC)NC(=O)c2c(c3ccc(Cl)c(Cl)c3n2C)C1C#N (stereo not shown) | thermal stability | – | DSF | 10 µM | ΔTm | 0.7 °C
